Data set [1] relates to SiHa. In words: Antiproliferative activity against human SiHa cells assessed as reduction in cell viability at 40 to 80 nM incubated for 48 hrs by EdU staining based laser scanning confocal microscopy. Format: functional. The gist of the method: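 Cells, 5×10^4, were seeded in 24-well plates and treated for 48 h. They were then labeled using an EdU Apollo 488 imaging kit with Hoechst 33342 nuclear stain and imaged by laser scanning confocal microscopy. Percent EdU-positive cells = EdU-positive/Hoechst-stained × 100%.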

The subject of data set [2] is T47D. The experiment in a line: Induction of apoptosis in human T47D cells assessed as increase in late apoptotic cells at 20 to 40 nM incubated for 48 hrs by annexin V FITC and propidium iodide staining based flow cytometry. Format: functional, cell-based. The gist of the method:
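Annexin V-FITC/PI double staining with flow-cytometric readout. MDA-MB-231, T-47D, SiHa and HeLa cells were treated with graded concentrations for 48 h. MDA-MB-231 and T-47D were grown in DMEM and SiHa in 1640 medium, each with 10% FBS and 1% penicillin/streptomycin at 37°C under 5% CO2. Early- and late-stage apoptotic fractions were scored.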
Background: In flow cytometry, cells or beads pass a laser one at a time.

Data set [3] has as its system T47D. The experiment in a line: Induction of apoptosis in human T47D cells assessed as decrease in Rb phosphorylation incubated for 48 hrs by Western blot analysis. Format: functional, cell-based. The gist of the method:
(§1)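 Cancer cells were exposed to graded concentrations for 48 h, washed three times in PBS and lysed in RIPA buffer. Immunoblots were probed with anti-Rb, anti-phospho-Rb, anti-Ki67 and anti-Bcl-2, each at 1:1000. β-actin served as loading control.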
In general terms: In western blotting, separated proteins are transferred to a membrane and probed.

Data set [4] has as its system SiHa. In words: Induction of apoptosis in human SiHa cells assessed as decrease in Ki67 expression at 40 to 80 nM incubated for 48 hrs by Western blot analysis. Format: functional, cell-based. Summed up: as §1
Data set [5] in a line: Clearance in Sprague-Dawley rat at 10 mg/kg, iv by HPLC-MS analysis. Format: ADME, organism-based. The following applies: in vivo. Summed up: (§2)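 Rats fitted with jugular vein catheters for serial blood sampling. Compound dissolved in saline with 5% (v/v) DMSO and given as a single 10 mg/kg dose iv or po after an overnight fast, n = 5 per group. Plasma isolated at once and measured by HPLC with tandem MS detection. Parameters derived by noncompartmental fitting.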

Data set [6] can be described thus: Cmax in Sprague-Dawley rat at 10 mg/kg, iv by HPLC-MS analysis. Format: ADME, organism-based. Details: dose 10 mg/kg, route intravenous. The following applies: in vivo. The gist of the method:
as §2

Data set [7] has as its target Activin receptor type-1-like (Homo sapiens) (UniProt P37023). In words: Inhibition of recombinant human ALK1 (142 to end residues) at 1 uM using casein as substrate incubated for 40 mins in presence of [gamma-33P]-ATP by scintillation counting method relative to control. Summed up: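 Kinase panel profiling at 1 μM performed by Eurofins KinaseProfiler; percent inhibition reported as mean of two independent experiments.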

Data set [8] addresses Ephrin type-A receptor 7 (Homo sapiens) (UniProt Q15375). In words: Inhibition of recombinant human EPhA7 (613 to 909 residues) at 1 uM using KTFCGTPEYLAPEVRREPRILSEEEQEMFRDFDYIADWC as substrate incubated for 40 mins in presence of [gamma-33P]-ATP by scintillation counting method relative to control.
For data set [9], the target named is Leukocyte tyrosine kinase receptor (Homo sapiens) (UniProt P29376). The experiment in a line: Inhibition of recombinant human LTK (450 to end residues) at 1 uM using GEEPLYWSFPAKKK as substrate incubated for 40 mins in presence of [gamma-33P]-ATP by scintillation counting method relative to control. Summed up:
(§3)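 Tested at a single 1 uM in an outsourced commercial kinase-profiling panel, read as percent inhibition. Each value is the mean of two independent experiments.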

For data set [10], the system named is Mast/stem cell growth factor receptor Kit (Homo sapiens), P10721 [D816V]. The experiment in a line: Inhibition of recombinant human cKIT D816V mutant (544 to end residues) at 1 uM using poly(Glu, Tyr) 4:1 as substrate incubated for 40 mins in presence of [gamma-33P]-ATP by scintillation counting method relative to control. The gist of the method: as §3
The target of data set [11] is Inhibitor of nuclear factor kappa-B kinase subunit beta (Homo sapiens) (UniProt O14920). In words: Inhibition of recombinant human full length IKKbeta at 1 uM using peptide as substrate incubated for 40 mins in presence of [gamma-33P]-ATP by scintillation counting method relative to control.
In data set [12] the target is Ribosomal protein S6 kinase alpha-4 (Homo sapiens) (UniProt O75676). In words: Inhibition of recombinant human MSK2 (2 to end residues) at 1 uM using GRPRTSSFAEGKK as substrate incubated for 40 mins in presence of [gamma-33P]-ATP by scintillation counting method relative to control.
In data set [13] the target is Myosin light chain kinase 2, skeletal/cardiac muscle (Homo sapiens) (UniProt Q9H1R3). In words: Inhibition of recombinant human full length MYLK2 at 1 uM using KKLNRTLSFAEPG as substrate incubated for 40 mins in presence of [gamma-33P]-ATP by scintillation counting method relative to control.
In data set [14] the target is Serine/threonine-protein kinase Nek1 (Homo sapiens) (UniProt Q96PY6). In words: Inhibition of recombinant human NEK1 (1 to 505 residues) at 1 uM using RLGRDKYKTLRQIRQ as substrate incubated for 40 mins in presence of [gamma-33P]-ATP by scintillation counting method relative to control.
Serine/threonine-protein kinase Nek1 (Homo sapiens), sequence (Q96PY6 whole entry, the tested form may be a part): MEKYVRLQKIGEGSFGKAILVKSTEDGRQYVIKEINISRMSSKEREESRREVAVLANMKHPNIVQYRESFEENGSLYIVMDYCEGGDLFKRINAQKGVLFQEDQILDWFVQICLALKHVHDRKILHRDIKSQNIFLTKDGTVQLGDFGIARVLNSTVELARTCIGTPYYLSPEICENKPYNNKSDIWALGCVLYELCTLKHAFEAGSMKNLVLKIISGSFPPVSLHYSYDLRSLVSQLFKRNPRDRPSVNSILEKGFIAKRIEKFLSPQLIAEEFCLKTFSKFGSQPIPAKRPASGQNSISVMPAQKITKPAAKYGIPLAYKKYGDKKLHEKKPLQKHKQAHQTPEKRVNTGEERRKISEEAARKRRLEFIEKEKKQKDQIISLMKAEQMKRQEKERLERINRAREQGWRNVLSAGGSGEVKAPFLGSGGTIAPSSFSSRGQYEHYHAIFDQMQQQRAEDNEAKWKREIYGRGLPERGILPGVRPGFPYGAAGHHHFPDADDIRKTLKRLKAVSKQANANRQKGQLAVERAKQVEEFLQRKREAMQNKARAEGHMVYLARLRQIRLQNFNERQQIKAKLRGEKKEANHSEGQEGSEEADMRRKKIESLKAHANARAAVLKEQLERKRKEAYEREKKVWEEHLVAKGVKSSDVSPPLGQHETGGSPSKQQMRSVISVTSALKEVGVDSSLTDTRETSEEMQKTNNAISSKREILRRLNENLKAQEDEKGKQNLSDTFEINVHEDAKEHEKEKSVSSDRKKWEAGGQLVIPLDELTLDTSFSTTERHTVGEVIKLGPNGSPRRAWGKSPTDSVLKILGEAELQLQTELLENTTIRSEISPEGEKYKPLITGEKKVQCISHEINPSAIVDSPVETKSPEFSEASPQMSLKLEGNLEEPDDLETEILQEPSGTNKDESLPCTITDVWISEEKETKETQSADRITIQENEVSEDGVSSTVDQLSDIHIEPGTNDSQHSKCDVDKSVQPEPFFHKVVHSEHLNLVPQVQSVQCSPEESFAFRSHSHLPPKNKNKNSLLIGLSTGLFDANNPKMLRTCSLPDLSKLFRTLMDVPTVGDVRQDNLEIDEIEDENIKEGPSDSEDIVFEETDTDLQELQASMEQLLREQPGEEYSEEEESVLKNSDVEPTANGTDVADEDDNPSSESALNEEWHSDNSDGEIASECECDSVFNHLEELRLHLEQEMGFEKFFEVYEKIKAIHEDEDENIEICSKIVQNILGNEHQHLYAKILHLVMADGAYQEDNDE
The target of data set [15] is Serine/threonine-protein kinase PAK 3 (Homo sapiens) (UniProt O75914). The experiment in a line: Inhibition of recombinant human full length PAK3 at 1 uM using RRRLSFAEPG as substrate incubated for 40 mins in presence of [gamma-33P]-ATP by scintillation counting method relative to control. Summed up:
as §3

For data set [16], the target named is Protein kinase C zeta type (Homo sapiens) (UniProt Q05513). In words: Inhibition of recombinant human PKCzeta (2 to end residues) at 1 uM using ERMRPRKRQGSVRRRV as substrate incubated for 40 mins in presence of [gamma-33P]-ATP by scintillation counting method relative to control.
Data set [17] concerns the target MAP kinase-activated protein kinase 5 (Homo sapiens) (UniProt Q8IW41). In words: Inhibition of recombinant human full length PRAK at 1 uM using KKLRRTLSVA as substrate incubated for 40 mins in presence of [gamma-33P]-ATP by scintillation counting method relative to control.
Data set [18] has as its target Protein kinase C alpha type (Homo sapiens) (UniProt P17252). The experiment in a line: Inhibition of recombinant human full length PKCalpha at 1 uM using histone H1 as substrate incubated for 40 mins in presence of [gamma-33P]-ATP by scintillation counting method relative to control.
Data set [19] has as its system Proto-oncogene tyrosine-protein kinase receptor Ret (Homo sapiens), P07949 [V804L]. In words: Inhibition of recombinant human RET V804L mutant (658 to end residues) at 1 uM using KKKVSRSGLYRSPSMPENLNRPR as substrate incubated for 40 mins in presence of [gamma-33P]-ATP by scintillation counting method relative to control.
The subject of data set [20] is Proto-oncogene tyrosine-protein kinase receptor Ret (Homo sapiens), P07949 [V804M]. The experiment in a line: Inhibition of recombinant human RET V804M mutant (658 to end residues) at 1 uM using KKKVSRSGLYRSPSMPENLNRPR as substrate incubated for 40 mins in presence of [gamma-33P]-ATP by scintillation counting method relative to control.

Here are results for one compound from ChEMBL document CHEMBL4406821, “Novel dual inhibitors targeting CDK4 and VEGFR2 synergistically suppressed cancer progression and angiogenesis” (Eur J Med Chem, 2019).

Active and inactive are the calls of the source. The calls are words filed in the database; no cut-off is given here.

MAP kinase-activated protein kinase 5 (Homo sapiens), sequence (Q8IW41 whole entry): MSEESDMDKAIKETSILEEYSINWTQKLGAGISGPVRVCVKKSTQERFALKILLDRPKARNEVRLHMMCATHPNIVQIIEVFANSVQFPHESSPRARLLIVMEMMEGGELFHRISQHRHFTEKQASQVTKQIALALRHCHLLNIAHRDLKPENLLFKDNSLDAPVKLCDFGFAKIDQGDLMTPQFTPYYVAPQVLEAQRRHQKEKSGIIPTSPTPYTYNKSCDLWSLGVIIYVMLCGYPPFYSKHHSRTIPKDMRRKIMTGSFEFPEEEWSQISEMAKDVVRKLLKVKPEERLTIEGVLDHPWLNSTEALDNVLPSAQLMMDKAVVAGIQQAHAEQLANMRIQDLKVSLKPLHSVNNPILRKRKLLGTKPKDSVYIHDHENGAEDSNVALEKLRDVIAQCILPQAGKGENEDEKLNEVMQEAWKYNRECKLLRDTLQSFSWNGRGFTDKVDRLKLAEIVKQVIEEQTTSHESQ
Leukocyte tyrosine kinase receptor (Homo sapiens), sequence (P29376 whole entry): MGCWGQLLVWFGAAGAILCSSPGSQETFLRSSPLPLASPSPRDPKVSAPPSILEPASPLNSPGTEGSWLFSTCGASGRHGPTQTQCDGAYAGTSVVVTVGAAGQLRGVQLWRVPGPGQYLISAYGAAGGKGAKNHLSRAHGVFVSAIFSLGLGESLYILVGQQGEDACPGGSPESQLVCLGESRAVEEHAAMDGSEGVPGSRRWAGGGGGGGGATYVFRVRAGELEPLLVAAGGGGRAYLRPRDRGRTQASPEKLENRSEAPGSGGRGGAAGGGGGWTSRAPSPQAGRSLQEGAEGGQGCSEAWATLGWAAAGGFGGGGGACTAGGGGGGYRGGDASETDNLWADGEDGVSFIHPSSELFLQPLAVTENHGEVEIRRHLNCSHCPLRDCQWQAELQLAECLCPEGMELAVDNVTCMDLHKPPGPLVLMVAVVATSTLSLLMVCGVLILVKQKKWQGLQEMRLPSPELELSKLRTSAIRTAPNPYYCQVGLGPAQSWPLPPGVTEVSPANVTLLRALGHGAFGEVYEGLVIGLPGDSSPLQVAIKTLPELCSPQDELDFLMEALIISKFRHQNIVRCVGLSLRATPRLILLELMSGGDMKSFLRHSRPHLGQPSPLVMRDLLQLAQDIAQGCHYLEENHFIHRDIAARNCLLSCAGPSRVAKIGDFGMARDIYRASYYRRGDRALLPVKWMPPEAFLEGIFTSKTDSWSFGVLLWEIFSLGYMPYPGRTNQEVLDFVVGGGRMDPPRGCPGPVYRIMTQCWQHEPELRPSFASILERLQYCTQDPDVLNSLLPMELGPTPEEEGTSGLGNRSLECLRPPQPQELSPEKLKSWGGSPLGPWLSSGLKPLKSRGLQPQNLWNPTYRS
Ephrin type-A receptor 7 (Homo sapiens), sequence (Q15375 28-998 limits assumed): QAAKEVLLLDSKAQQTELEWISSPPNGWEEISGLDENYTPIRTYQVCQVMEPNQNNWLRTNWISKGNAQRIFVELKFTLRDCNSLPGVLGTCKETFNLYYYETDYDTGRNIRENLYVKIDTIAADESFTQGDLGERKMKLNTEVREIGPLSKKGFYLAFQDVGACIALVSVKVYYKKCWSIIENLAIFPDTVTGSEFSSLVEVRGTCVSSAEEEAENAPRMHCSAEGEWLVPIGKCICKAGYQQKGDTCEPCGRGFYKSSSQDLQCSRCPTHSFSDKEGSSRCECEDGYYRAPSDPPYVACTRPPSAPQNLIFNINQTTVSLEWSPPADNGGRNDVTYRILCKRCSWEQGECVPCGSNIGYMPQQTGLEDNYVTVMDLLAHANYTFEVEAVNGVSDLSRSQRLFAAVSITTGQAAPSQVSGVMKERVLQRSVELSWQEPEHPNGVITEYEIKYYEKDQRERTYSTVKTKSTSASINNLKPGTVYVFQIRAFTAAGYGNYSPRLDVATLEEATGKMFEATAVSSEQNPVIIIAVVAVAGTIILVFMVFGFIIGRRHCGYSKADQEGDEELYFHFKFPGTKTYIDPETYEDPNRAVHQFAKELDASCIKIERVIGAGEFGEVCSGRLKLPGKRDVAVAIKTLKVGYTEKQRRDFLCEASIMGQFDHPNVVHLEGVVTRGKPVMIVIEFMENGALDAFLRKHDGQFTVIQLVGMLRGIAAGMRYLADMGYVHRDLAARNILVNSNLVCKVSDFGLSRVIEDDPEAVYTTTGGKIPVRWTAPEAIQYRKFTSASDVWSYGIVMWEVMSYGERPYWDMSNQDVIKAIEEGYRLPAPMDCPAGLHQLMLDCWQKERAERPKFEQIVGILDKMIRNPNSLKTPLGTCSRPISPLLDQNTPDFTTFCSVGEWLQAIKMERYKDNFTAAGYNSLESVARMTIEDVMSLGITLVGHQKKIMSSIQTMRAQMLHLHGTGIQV
Proto-oncogene tyrosine-protein kinase receptor Ret (Homo sapiens), P07949 [V804M], sequence (P07949 whole entry V804M): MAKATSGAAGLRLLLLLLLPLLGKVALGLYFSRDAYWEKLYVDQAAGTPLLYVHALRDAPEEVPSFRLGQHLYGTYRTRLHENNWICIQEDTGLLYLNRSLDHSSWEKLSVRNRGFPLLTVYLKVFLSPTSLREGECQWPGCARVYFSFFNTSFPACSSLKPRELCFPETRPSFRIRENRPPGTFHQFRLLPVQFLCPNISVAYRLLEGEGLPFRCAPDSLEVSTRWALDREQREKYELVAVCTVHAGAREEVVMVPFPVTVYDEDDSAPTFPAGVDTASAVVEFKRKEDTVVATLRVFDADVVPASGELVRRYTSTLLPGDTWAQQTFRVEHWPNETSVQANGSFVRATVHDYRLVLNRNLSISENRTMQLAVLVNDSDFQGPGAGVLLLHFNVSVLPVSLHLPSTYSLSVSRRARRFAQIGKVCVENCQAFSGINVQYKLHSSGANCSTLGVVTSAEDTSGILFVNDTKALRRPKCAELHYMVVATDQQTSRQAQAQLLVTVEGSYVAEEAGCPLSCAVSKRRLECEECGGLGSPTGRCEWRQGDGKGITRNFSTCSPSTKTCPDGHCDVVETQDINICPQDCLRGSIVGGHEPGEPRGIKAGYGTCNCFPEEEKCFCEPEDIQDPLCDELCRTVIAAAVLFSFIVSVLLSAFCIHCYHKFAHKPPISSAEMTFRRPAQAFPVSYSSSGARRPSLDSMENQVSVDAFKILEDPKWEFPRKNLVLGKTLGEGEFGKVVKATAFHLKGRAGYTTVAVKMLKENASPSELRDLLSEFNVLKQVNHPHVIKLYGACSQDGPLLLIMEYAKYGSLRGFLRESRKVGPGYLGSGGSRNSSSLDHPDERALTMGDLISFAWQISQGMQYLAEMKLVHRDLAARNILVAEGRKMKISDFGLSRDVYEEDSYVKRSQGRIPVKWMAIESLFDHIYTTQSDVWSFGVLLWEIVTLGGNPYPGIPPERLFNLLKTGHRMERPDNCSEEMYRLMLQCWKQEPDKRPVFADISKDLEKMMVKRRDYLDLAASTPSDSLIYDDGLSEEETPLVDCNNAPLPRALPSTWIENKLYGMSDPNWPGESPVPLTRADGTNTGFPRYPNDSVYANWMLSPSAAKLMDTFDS
Proto-oncogene tyrosine-protein kinase receptor Ret (Homo sapiens), P07949 [V804L], sequence (P07949 whole entry V804L): as the sequence (P07949 whole entry V804M) above, with M804L counted along it

For the compound `Cc1ccc(NC(=O)C2(C(=O)Nc3ccc(Nc4ncc(F)c(-c5cc(F)c6nc(C)n(C(C)C)c6c5)n4)cc3)CC2)cc1`, the inhibition (in general, the relative decrease from the control value, in per cent) in the data set on SiHa [1] is “Active”. In addition, the result in the data set on T47D [2] and in the data set with SiHa [4] was Active. For the same compound, the Activity result in the data set with T47D [3] was “Dose-dependent effect”. Further, the clearance (in general, the rate of elimination divided by the concentration) in data set [5] is 16.7 mL/min/kg. Further, the Cmax (commonly the peak of the concentration-time curve) in data set [6] came out at 7000 ng/mL. For the same compound, the inhibition in data set [7] was determined as 58%; in data set [8], 81%; in [9] it was 0%; in data set [10], 0%; in [11], 11%; in [12], 78%. The inhibition in [13] turned out to be 30%; in data set [14] it was 72%; in data set [15] it was 0%; in data set [16] it was 4%; in [17], 1%; in data set [18], 70%. Also, the inhibition in [19] worked out at 42%; in data set [20], 27%.
